Experimental data reported in ChEMBL document CHEMBL3286210, “Discovery of 3-aryl-3-ethoxypropanoic acids as orally active GPR40 agonists” (Bioorg Med Chem Lett, 2014).
Active and inactive are the calls of the source. No cut-off for these calls is given here.

Tests used:
[1] = molecular target: Free fatty acid receptor 1 (Homo sapiens, UniProt O14842); assay: Agonist activity at human GPR40 expressed in CHO cells by calcium flux assay; assay type: functional, cell-based
How it was run: (§1)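 Intracellular calcium flux read in CHO cells transfected with GPR40; values are means of two or three independent experiments.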

[2] = molecular target: Free fatty acid receptor 1 (Rattus norvegicus, UniProt Q8K3T4); assay: Agonist activity at rat GPR40 expressed in CHO cells by calcium flux assay; assay type: functional, cell-based; how it was run: as §1
[3] = Lipophilicity, log D of the compound at pH 7.4; assay type: physicochemical; conditions: buffer
[4] = Clearance in F344 rat at 10 mg/kg, iv; assay type: ADME, organism-based; set-up: dose 10 mg/kg, route intravenous; conditions: in vivo
How it was run: (§2)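 F344 rats; single dose given iv at 10 mg/kg or orally at 10 mg/kg (some compounds iv 2 mg/kg and po 3 mg/kg); plasma drug levels used to derive pharmacokinetic parameters.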

[5] = Volume of distribution at steady state in F344 rat at 10 mg/kg, iv; assay type: ADME, organism-based; set-up: dose 10 mg/kg, route intravenous; conditions: in vivo, read-out: Vdss; how it was run: as §2
[6] = Half life in F344 rat at 10 mg/kg, iv; assay type: ADME, organism-based; set-up: dose 10 mg/kg, route intravenous; conditions: in vivo; how it was run: as §2
[7] = Cmax in F344 rat at 10 mg/kg, po; assay type: ADME, organism-based; set-up: dose 10 mg/kg, route oral; conditions: in vivo; how it was run: as §2
[8] = AUC in F344 rat at 10 mg/kg, po; assay type: ADME, organism-based; set-up: dose 10 mg/kg, route oral; conditions: plasma; how it was run: as §2
[9] = Oral bioavailability in F344 rat at 10 mg/kg; assay type: ADME, organism-based; conditions: in vivo; how it was run: as §2
Rattus norvegicus [10] = assay: Antidiabetic activity in diabetic Zucker fatty rat model assessed as reduction of blood glucose level at 10 mg/kg, po administered 30 mins prior to glucose challenge by oral glucose tolerance test; assay type: functional, organism-based; set-up: dose 10 mg/kg
How it was run: (§3)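 Nine-week-old Zucker fatty rats fasted overnight; vehicle or compound given orally (1–10 mg/kg) 30 min before oral glucose load of 2 g/kg; blood sampled for plasma glucose and insulin; mean ± S.E., n = 6.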

Homo sapiens = organism: Homo sapiens; assay: Inhibition of mitochondrial respiratory chain complex 1 (unknown origin) at 100 uM
How it was run: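 Compound tested at 100 μM. Read-out is percent inhibition of mitochondrial respiratory chain complex 1.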

[11] = Oral bioavailability in F344 rat; assay type: ADME, organism-based; conditions: in vivo; how it was run: as §2
[12] = Clearance in F344 rat at 2 mg/kg, iv; assay type: ADME, organism-based; set-up: dose 2 mg/kg, route intravenous; conditions: in vivo
How it was run: (§4)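 F344 rats, single iv dose of 2 mg/kg, plasma pharmacokinetic parameters determined.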

[13] = Volume of distribution at steady state in F344 rat at 2 mg/kg, iv; assay type: ADME, organism-based; set-up: dose 2 mg/kg, route intravenous; conditions: in vivo, read-out: Vdss; how it was run: as §4
[14] = Half life in F344 rat at 2 mg/kg, iv; assay type: ADME, organism-based; set-up: dose 2 mg/kg, route intravenous; conditions: in vivo; how it was run: as §4
[15] = Cmax in F344 rat at 3 mg/kg, po; assay type: ADME, organism-based; set-up: dose 3 mg/kg, route oral; conditions: in vivo
How it was run: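 F344 rats, single oral dose of 3 mg/kg, plasma pharmacokinetic parameters determined.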

[16] = AUC in F344 rat at 3 mg/kg, po; assay type: ADME, organism-based; set-up: dose 3 mg/kg, route oral; conditions: plasma
[17] = Oral bioavailability in F344 rat at 3 mg/kg; assay type: ADME, organism-based; conditions: in vivo
How it was run: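 F344 rats. Bioavailability from an iv dose of 2 mg/kg paired with an oral dose of 3 mg/kg.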

MIN6 = assay: Insulinotropic effect in mouse MIN6 cells in presence of 25 mM glucose; assay type: functional, cell-based
How it was run: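 MIN6 mouse insulinoma cells exposed to compound from 0.001 to 10 µM with 25 mM glucose; insulin secreted into medium measured; mean ± S.E. of 4 wells.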

Rattus norvegicus [18] = assay: Antidiabetic activity in po dosed diabetic Zucker fatty rat model assessed as reduction of blood glucose level administered 30 mins prior to glucose challenge by oral glucose tolerance test; assay type: functional, organism-based; how it was run: as §3
Rattus norvegicus [19] = assay: Antidiabetic activity in diabetic Zucker fatty rat model assessed as reduction of blood glucose level at 3 mg/kg, po administered 30 mins prior to glucose challenge by oral glucose tolerance test relative to sitagliptin; assay type: functional
Rattus norvegicus [20] = assay: Antidiabetic activity in diabetic Zucker fatty rat model assessed as increase in insulin level measured during OGTT at 1 to 10 mg/kg, po administered 30 mins prior to glucose challenge; assay type: functional, organism-based; how it was run: as §3
[21] = Cmax in diabetic Zucker fatty rat model measured during OGTT at 1 mg/kg, po administered 30 mins prior to glucose challenge; assay type: ADME, organism-based; set-up: dose 1 mg/kg, route oral; conditions: in vivo
How it was run: (§5)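 Plasma exposure (Cmax, AUC) measured during OGTT in overnight-fasted Zucker fatty rats dosed orally 30 min before a 2 g/kg glucose challenge.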

[22] = Cmax in diabetic Zucker fatty rat model measured during OGTT at 3 mg/kg, po administered 30 mins prior to glucose challenge; assay type: ADME, organism-based; set-up: dose 3 mg/kg, route oral; conditions: in vivo; how it was run: as §5
[23] = Cmax in diabetic Zucker fatty rat model measured during OGTT at 10 mg/kg, po administered 30 mins prior to glucose challenge; assay type: ADME, organism-based; set-up: dose 10 mg/kg, route oral; conditions: in vivo; how it was run: as §5
[24] = AUC in diabetic Zucker fatty rat model measured during OGTT at 1 mg/kg, po administered 30 mins prior to glucose challenge; assay type: ADME, organism-based; set-up: dose 1 mg/kg, route oral; conditions: in vivo
How it was run: (§6)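 9-week-old Zucker fatty rats were fasted overnight and given vehicle or compound orally 30 min before an oral glucose tolerance test with a 2 g/kg glucose challenge. Blood was sampled during the OGTT, and plasma exposure was reported as Cmax (µg/ml) and AUC (µg h/ml).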

[25] = AUC in diabetic Zucker fatty rat model measured during OGTT at 3 mg/kg, po administered 30 mins prior to glucose challenge; assay type: ADME, organism-based; set-up: dose 3 mg/kg, route oral; conditions: in vivo; how it was run: as §6
[26] = AUC in diabetic Zucker fatty rat model measured during OGTT at 10 mg/kg, po administered 30 mins prior to glucose challenge; assay type: ADME, organism-based; set-up: dose 10 mg/kg, route oral; conditions: in vivo; how it was run: as §6

Chain of Free fatty acid receptor 1 (Homo sapiens, UniProt O14842) (O14842 whole entry): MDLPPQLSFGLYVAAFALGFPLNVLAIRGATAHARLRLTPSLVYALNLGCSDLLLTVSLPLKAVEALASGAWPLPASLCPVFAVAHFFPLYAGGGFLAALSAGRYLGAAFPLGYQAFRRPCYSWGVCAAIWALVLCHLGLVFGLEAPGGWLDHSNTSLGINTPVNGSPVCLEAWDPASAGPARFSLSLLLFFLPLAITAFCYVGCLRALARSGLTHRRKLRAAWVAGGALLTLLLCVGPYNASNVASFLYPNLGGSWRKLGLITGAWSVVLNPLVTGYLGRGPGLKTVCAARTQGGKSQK
Chain of Free fatty acid receptor 1 (Rattus norvegicus, UniProt Q8K3T4) (Q8K3T4 whole entry): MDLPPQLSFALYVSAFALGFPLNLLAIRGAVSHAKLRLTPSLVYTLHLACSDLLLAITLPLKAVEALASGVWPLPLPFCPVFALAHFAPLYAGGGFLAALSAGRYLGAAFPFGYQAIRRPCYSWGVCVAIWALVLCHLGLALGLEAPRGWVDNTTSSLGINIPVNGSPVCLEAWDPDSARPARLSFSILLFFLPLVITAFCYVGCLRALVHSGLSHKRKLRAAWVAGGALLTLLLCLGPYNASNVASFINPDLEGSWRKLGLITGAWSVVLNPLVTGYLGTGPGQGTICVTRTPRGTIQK

| SMILES | EC50 [1] [nM] | EC50 [2] [nM] | logD [3] | further results |
| --- | --- | --- | --- | --- |
| Cc1cccc(C)c1-c1cccc(COc2ccc(CCC(=O)O)cn2)c1 | 3.5 | 38 | 3 | clearance [4]: 20 mL/min/kg; Vd [5]: 0.22 L/kg; half-life [6]: 14.4 min; Cmax [7]: 3500 ng/mL; AUC [8]: 2000 ng·h/mL; bioavailability [9]: 24% |
| O=C(O)CCc1ccc(NCc2cccc(Oc3ccccc3)c2)cc1 [GW9508] | 13 | 99 |  |  |
| Cc1cc(OCc2cccc(-c3c(C)cccc3C)c2)ncc1CCC(=O)O | 9.3 | 130 |  |  |
| N[C@@H](CC(=O)N1CCn2c(nnc2C(F)(F)F)C1)Cc1cc(F)c(F)cc1F |  |  |  | Activity (Rattus norvegicus [10]): Active |
| Cc1cccc(C)c1-c1cccc(COc2ccc(CCC(=O)O)s2)c1 | 52 | 840 | > 2.4 |  |
| Cc1cccc(C)c1-c1cccc(COc2ccc(CC(F)C(=O)O)cn2)c1 (configuration not stated) | 8.6 | 250 |  | inhibition (Homo sapiens): 58% |
| Cc1cccc(C)c1-c1cccc(COc2ccc(CC(C)C(=O)O)cn2)c1 (configuration not stated) | 65 | 2100 |  |  |
| Cc1cccc(C)c1-c1cccc(COc2ccc(CCC(=O)O)nc2)c1 | 71 | 210 | 2.4 |  |
| CCOC(CC(=O)O)c1ccc(OCc2ccc(C)cc2)cc1 (configuration not stated) | 370 | 290 |  |  |
| Cc1cccc(C)c1-c1cccc(COc2cnc(CCC(=O)O)cn2)c1 | 3.8 | 16 | 2.5 |  |
| Cc1cccc(C)c1-c1cccc(COc2ccc(C(F)CC(=O)O)cn2)c1 (configuration not stated) | 18 | 96 |  | inhibition (Homo sapiens): 91% |
| CCOC(CC(=O)O)c1ccc(OCc2cccc(-c3c(C)cccc3C)c2)nc1 (configuration not stated) | 14 | 130 | 2.8 | inhibition (Homo sapiens): 66% |
| Cc1cccc(C)c1-c1cccc(COc2ccc(C(C)CC(=O)O)cn2)c1 (configuration not stated) | 10 | 320 | 3.3 | inhibition (Homo sapiens): 39% |
| Cc1cc(CCC(=O)O)cnc1OCc1cccc(-c2c(C)cccc2C)c1 | 2500 | 9100 |  |  |
| Cc1cccc(C)c1-c1cccc(COc2ncc(CCC(=O)O)s2)c1 | 65 | 540 |  |  |
| COC(Cc1ccc(OCc2cccc(-c3c(C)cccc3C)c2)nc1)C(=O)O (configuration not stated) | 120 | > 10000 |  |  |
| Cc1cccc(C)c1-c1cccc(COc2ccc(CCC(=O)O)nn2)c1 | 420 | 310 |  |  |
| CCOC(CC(=O)O)c1ccc(OCc2ccccc2)nc1 (configuration not stated) | 230 | 760 | 0.7 | inhibition (Homo sapiens): 1% |
| CCOC(CC(=O)O)c1ccc(OCc2cccc(C)c2)cc1 (configuration not stated) | 35 | 78 |  |  |
| Cc1cccc(C)c1-c1cccc(COc2ncc(CCC(=O)O)cn2)c1 | 130 | 1400 | 2 |  |
| Cc1cccc(C)c1-c1cccc(COc2ccc(CCC(=O)O)c(C)n2)c1 | 81 | 1100 |  |  |
| Cc1cccc(C)c1-c1cccc(COc2cc3c(cn2)C(CC(=O)O)OC3)c1 (configuration not stated) | 49 | 190 |  |  |
| Cc1cccc(C)c1-c1cccc(COc2ccc(CCC(=O)O)cc2)c1 | 6.7 | 18 | > 3.3 | inhibition (Homo sapiens): 58%; bioavailability [11]: 0.9% |
| CCOC(CC(=O)O)c1ccc(OCc2ccccc2C)cc1 (configuration not stated) | 20 | 79 | 1.2 | inhibition (Homo sapiens): 6%; clearance [12]: 6.17 mL/min/kg; Vd [13]: 0.16 L/kg; half-life [14]: 22.2 min; Cmax [15]: 3300 ng/mL; AUC [16]: 5300 ng·h/mL; bioavailability [17]: 64%; Activity (MIN6): Dose-dependent effect; Activity (Rattus norvegicus [18]): Dose-dependent effect; fold change (FC) (Rattus norvegicus [19]): 3; Activity (Rattus norvegicus [20]): Active; Cmax [21]: 4100 ng/mL; Cmax [22]: 14000 ng/mL; Cmax [23]: 51000 ng/mL; AUC at 0.5 h [24]: 4800 ng·h/mL; AUC at 0.5 h [25]: 19000 ng·h/mL; AUC at 0.5 h [26]: 78000 ng·h/mL |
